High-throughput results deposited in PubChem BioAssay by Sanford-Burnham Center for Chemical Genomics.
EBI2 antag – antagonists of human EBI2 receptor. EBI2 beta-arrestin recruitment, luminescence, 7a,25-OHC stimulated. inhibition, % at 5 µM. P32249. actives 0.81% (n = 360,000); in the data active = inhibition above about 38%;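 note: enzyme fragment complementation signal reports receptor beta-arrestin coupling in cells; 0% = agonist plus DMSO wells and 100% = wells without agonist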
Target sequence (P32249 whole entry, looked up, the tested form may be a part): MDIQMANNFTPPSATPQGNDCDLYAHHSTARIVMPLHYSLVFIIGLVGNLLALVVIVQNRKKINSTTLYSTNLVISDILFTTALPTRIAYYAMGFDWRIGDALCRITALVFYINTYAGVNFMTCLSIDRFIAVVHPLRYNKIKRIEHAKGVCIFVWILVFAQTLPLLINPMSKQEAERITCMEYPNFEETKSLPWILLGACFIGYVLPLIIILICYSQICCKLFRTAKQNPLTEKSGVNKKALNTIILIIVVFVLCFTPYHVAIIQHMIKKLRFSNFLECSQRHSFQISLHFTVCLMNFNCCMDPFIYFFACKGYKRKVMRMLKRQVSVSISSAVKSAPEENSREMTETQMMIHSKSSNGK
CCR6 antagonist – antagonists of human CCR6 receptor. P51684. CHO-K1 CCR6 PathHunter beta-arrestin, luminescence, CCL20-stimulated. inhibition, % at 20 µM. actives 0.49% (n = 340,000). AID 493098;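 active = compounds whose inhibition of the agonist-driven luminescence signal at 20 µM reaches about 50%, limit read from the data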;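 note: cells stimulated with CCL20 at 14 nM final; plate controls were DMSO with CCL20 for no effect and DMSO without agonist for full effect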
APJ agonist – APJ receptor agonism. CHO-K1 APJ PathHunter beta-arrestin, luminescence; 0% DMSO wells, 100% apelin. activation, % at 20 µM. actives 0.11% (n = 330,000);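 active = activation more than six SD over the plate average, tested at 20 µM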;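 note: 0% = DMSO alone and 100% = apelin-13 at 10 nM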
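Assay system: CHO-K1 APJ beta-arrestin complementation cell line / Compound: single test compound dose, 20 µM final, 1% DMSO / Times: overnight seeding, 90 min compound at 25 °C, 1 h detection / Technique: beta-gal luminescence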
CXCR6 inh – blocks human CXCR6 beta-arrestin recruitment; inhibition, % at 20 µM; actives 0.36% (n = 360,000); CHO-K1 PathHunter CXCR6 beta-arrestin, luminescence; in the data active = inhibition above about 34%, passing the limit was not always enough;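 note: antagonist mode with CXCL16 agonist at 10 nM final; 0% = 10 nM CXCL16 with DMSO and 100% = unstimulated wells without agonist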
APJ antagonist – APJ receptor antagonism | P35414 | CHO-K1 APJ beta-arrestin complementation, luminescence | inhibition, % at 20 µM | actives 0.32% (n = 330,000) | AID 2521;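 active = inhibition above about 40% at 20 µM, limit read from the data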;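 note: cells challenged with 10 nM apelin-13 agonist together with compound; plate controls were apelin-13 plus DMSO wells for no effect and DMSO wells lacking apelin-13 for full effect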
Starred values were filed as active, the others as inactive; nt = no result shown. A selection: hits, their analogues and other compounds. The true share with any hit is near 1.5%.

SMILES	EBI2 antag	CCR6 antagonist	APJ agonist	CXCR6 inh	APJ antagonist
Cc1nnc(N2CCCC(C(=O)NCc3ccc(OC(C)C)cc3)C2)c2nn(-c3ccccc3)c(C)c12 (stereo unspecified)	7	2	2	9	-24
COc1cc(/C=C2/C(=O)ON=C2C)cc(Cl)c1O	-4	59*	-5	34	29
Cc1ccc(S(=O)(=O)Nc2cccc3ncccc23)s1	73*	96*	-18	63*	91*
S=C(NNc1ccc2ccccc2c1)NC1CCCCC1	45*	54*	-8	21	40
Cc1cccc(C2(c3cccc(C)c3)CC2C(=O)Nc2ccc([N+](=O)[O-])cc2O)c1 (stereo unspecified)	20	58*	0	14	-24
CCOC(=O)c1c(N)sc(N)c1C(=O)OCC	12	23	-12	17	61*
CS(=O)(=O)N(CC(=O)N1CCN(c2ccccc2)CC1)c1cc(C(F)(F)F)ccc1Cl	46*	7	-6	1	8
Cc1cc(N2CCN(C)CC2)ccc1NC(=O)c1c2c(nc3ccccc13)CCN(Cc1ccccc1)C2	-5	0	16*	-11	-16
O=C(Nc1ccc2c(c1)OCO2)c1n[nH]c(=O)c2ccccc12	-6	0	-3	-3	0
CC(=O)Nc1ccc(S(=O)(=O)N2CCC(C(=O)NCCC(=O)NCc3ccccc3)CC2)cc1	2	2	3	1	2
CCN1/C(=C\C=C2\C(=O)N(C)C(=S)N2C)Sc2ccccc21	21	38	19*	23	13
O=C1N=c2ccccc2=C1c1sc(Nc2ccc(O)cc2)nc1O	4	57*	nt	50*	nt
O=C(OCn1ncc(Br)c(Br)c1=O)c1ccc(F)cc1	50*	44	-1	47*	21
O=C1C=C(c2ccc(Oc3ccccc3)cc2)C[C@@H](c2ccc(Cl)cc2)C1	14	14	-1	1	8
COc1cc(/C=C2\SC(c3ccccc3)=NC2=O)cc(Cl)c1O	-5	74*	nt	37	nt
O=C(COC(=O)Cc1ccc(F)cc1)NC(=O)c1ccccc1	2	-7	-1	-2	9
COC(CNC(=O)c1cc(C(=O)c2c(-c3c(Cl)cccc3Cl)noc2C)c[nH]1)OC	5	23	3	71*	-6
CCOc1ccc(S(=O)(=O)N2CCC(C(=O)Nc3cc(S(C)(=O)=O)ccc3Cl)CC2)cc1	-11	4	-5	0	-9
CC(=O)Nc1ccc(-c2sc(Nc3cccc4ccccc34)n[n+]2-c2ccccc2)cc1	-12	6	-1	-1	-13
CC1=C/C(=C(\c2cc(C)c(O)c(Br)c2)c2ccccc2S(=O)(=O)O)C=C(Br)C1=O	4	59*	-5	31	19
Cc1ccc(Cn2c(SCC(=O)N3CC(=O)Nc4ccccc43)nc3ccccc3c2=O)cc1	13	-4	1	8	-6
N/C(Cc1cccc2ccccc12)=N\OC(=O)c1ccccc1F	-10	-5	28	-11	-110
Cc1cccc(OCCCCCn2ccnc2)c1	-2	-7	-2	-4	6
COc1ccc(C(CNC(=O)c2ccc(S(=O)(=O)Nc3ccccc3OC)cc2)N2CCCC2)cc1 (stereo unspecified)	5	16	nt	3	nt
COc1ccccc1C(=O)Nc1ccnn1C1CCN(CCCc2ccccc2)CC1	6	8	-3	0	10
SMILES	EBI2 antag	CCR6 antagonist	APJ agonist	CXCR6 inh	APJ antagonist
Cc1nn(-c2ccccn2)c2c1C(c1ccccc1Cl)C1=C(N2)c2ccccc2C1=O (stereo unspecified)	-4	79*	-2	26	19
COc1ccc(CCNC(=O)c2ccc3c(c2)S(=O)(=O)N=C2CCCCCN23)cc1	-8	5	-2	0	9
Cc1ccc(C(=O)CCC(=O)N2CCN(C/C=C/c3ccccc3)CC2)cc1	11	nt	nt	-4	nt
COc1ccccc1NC(=O)COc1ccc(/C=N/NC(=O)CSCc2ccc(Cl)cc2)cc1	15	2	-4	6	64*
CN(C)CCCN(C(=O)CCOc1ccccc1)c1nc2c(F)cccc2s1	48*	20	nt	13	nt
COc1ccc(C(=O)OCC(=O)NCCN2C(=O)CSC2=O)cc1	-2	3	-3	0	5
COc1ccccc1N1CCN(Cc2ccc(O)c3ncccc23)CC1	73*	30	-9	27	22
O=c1cc2oc3cc(O)c(O)cc3c(-c3ccccc3O)c-2cc1O	1	30	nt	28	nt
CC(C)(C)C(=O)NC(=S)NNC(=O)C(c1ccccc1)c1ccccc1	-1	79*	-5	72*	23
Cc1[nH]n(-c2ccccc2)c(=O)c1C(C[N+](=O)[O-])c1ccc(Br)cc1 (stereo unspecified)	1	36	2	45*	14
Cc1ccc(Cl)cc1NC1=C/C(=N\S(=O)(=O)c2cccs2)c2ccccc2C1=O	6	59*	-1	31	39
O=C(Nc1nnc(-c2ccco2)o1)c1ccc(Cl)s1	-6	-4	-1	11	-16
CCc1nc2ccc(C(=O)NCc3cccs3)cn2c1N(CCC(C)C)CCN(C)C	-9	nt	nt	7	nt
O=C(NC(=S)Nc1ccc(C(=O)N2CCOCC2)cc1)c1ccc([N+](=O)[O-])cc1	-2	63*	-5	30	9
COC1=C(c2ccccc2)C(=O)c2ccccc2C1=O	-1	6	12*	0	-14
CCN(CC)CCNC(=O)c1ccc2c(c1NCCO)C(=O)c1ccccc1C2=O	1	19	-1	8	-7
CCC(/C=C1\Oc2ccc(OC)cc2N1C)=C\c1sc2ccccc2[n+]1CCCS(=O)(=O)[O-]	-13	41	nt	9	nt
Cc1ccc(OCC(=O)NNC(=S)NC(=O)c2cccs2)c(C)c1	-9	55*	-7	37	10
COc1ccc(C(=O)/C(C#N)=N/Nc2ccc([N+](=O)[O-])cc2)cc1	-5	76*	-10	67*	73*
CCOc1cc(N2CCOCC2)c(OCC)cc1NC(=O)COc1ccc2ccc(=O)oc2c1	nt	nt	0	nt	1
CCCS(=O)(=O)N1CCN=C1SCc1cccc(C)c1	-1	18	-4	-12	-2
Cc1ccc(-c2cc(-c3ccc(Cl)cc3)c(C#N)c(N)n2)o1	-1	86*	-4	8	-19
CS(=O)(=O)c1ccc(S(=O)CC(=O)OCc2ccccc2)c([N+](=O)[O-])c1 (stereo unspecified)	41*	nt	nt	52*	nt
Cc1ccc(S(=O)(=O)N/N=C/c2cccc([N+](=O)[O-])c2)cc1	-9	37	-9	9	51*
Oc1c(Br)cc(Br)c2cccnc12	14	56*	nt	31	nt
